Data published in ChEMBL document CHEMBL1144979, “Combinatorial modification of natural products: synthesis and in vitro analysis of derivatives of thiazole peptide antibiotic GE2270 A: A-ring modifications” (Bioorg Med Chem Lett, 2003).
Values after ≈ are worked out from the molar mass of the structure shown.

Assays:
Type in all cases: functional
[1] = tested on: Enterococcus faecalis; experiment: In vitro antibacterial activity against Vancomycin-resistant Enterococcus faecalis ATCC 51299
[2] = tested on: Haemophilus influenzae; experiment: In vitro antibacterial activity against Haemophilus influenzae (acr, LS-2)
In short: (§1)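 MICs by NCCLS broth dilution guidelines, modified by adding 0.02% bovine serum albumin to the growth medium; purified, resynthesized compounds tested against the expanded bacterial panel.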

[3] = tested on: Escherichia coli; experiment: In vitro antibacterial activity against Escherichia coli (A G100B); in short: as §1
[4] = tested on: Enterococcus faecium; experiment: In vitro antibacterial activity against Vancomycin-susceptible Enterococcus faecium BM4147.1; in short: as §1
[5] = tested on: Staphylococcus epidermidis; experiment: In vitro antibacterial activity against Staphylococcus epidermidis (ATCC 12228); in short: as §1
[6] = tested on: Streptococcus pyogenes; experiment: In vitro antibacterial activity against Streptococcus pyogenes (ATTC19615); in short: as §1
[7] = tested on: Staphylococcus aureus; experiment: In vitro antibacterial activity against methicillin sensitive Staphylococcus aureus ATCC 25923; in short: as §1
[8] = tested on: Streptococcus pneumoniae; experiment: In vitro antibacterial activity against Streptococcus pneumoniae (ATTC49619); in short: as §1
[9] = tested on: Haemophilus influenzae; experiment: In vitro antibacterial activity against Haemophilus influenzae (ATTC31517); in short: as §1
[10] = tested on: Staphylococcus aureus; experiment: In vitro antibacterial activity against methicillin resistant Staphylococcus aureus (MRSA) ATCC 33591

CNC(=O)C[C@@H]1NC(=O)c2csc(n2)-c2ccc(-c3nc(COC(=O)N[C@@H](C)C(=O)O)cs3)nc2-c2csc(n2)-c2csc(n2)C(C(O)c2ccccc2)NC(=O)CNC(=O)c2nc(sc2COC)[C@H](C(C)C)NC(=O)c2nc1sc2C (some centres undefined)
MIC [1]: 0.5 µg/mL (≈ 0.408 µM) | MIC [2]: 1 µg/mL (≈ 0.815 µM) | MIC [3]: > 16 µg/mL | MIC [4]: 0.25 µg/mL (≈ 0.204 µM) | MIC [5]: 2 µg/mL (≈ 1.63 µM) | MIC [6]: 8 µg/mL (≈ 6.52 µM) | MIC [7]: 1 µg/mL (≈ 0.815 µM) | MIC [8]: 4 µg/mL (≈ 3.26 µM) | MIC [9]: 16 µg/mL (≈ 13 µM) | MIC [10]: 0.5 µg/mL (≈ 0.408 µM)

CNC(=O)C[C@@H]1NC(=O)c2csc(n2)-c2ccc(-c3nc(C(=O)N(C)CCCC(=O)O)cs3)nc2-c2csc(n2)-c2csc(n2)C(C(O)c2ccccc2)NC(=O)CNC(=O)c2nc(sc2COC)[C@H](C(C)C)NC(=O)c2nc1sc2C (some centres undefined)
MIC [1]: 0.25 µg/mL (≈ 0.204 µM) | MIC [2]: 1 µg/mL (≈ 0.817 µM) | MIC [3]: > 16 µg/mL | MIC [4]: 0.125 µg/mL (≈ 0.102 µM) | MIC [5]: 1 µg/mL (≈ 0.817 µM) | MIC [6]: 4 µg/mL (≈ 3.27 µM) | MIC [7]: 0.5 µg/mL (≈ 0.408 µM) | MIC [8]: 2 µg/mL (≈ 1.63 µM) | MIC [9]: 2 µg/mL (≈ 1.63 µM) | MIC [10]: 0.25 µg/mL (≈ 0.204 µM)

CNC(=O)C[C@@H]1NC(=O)c2csc(n2)-c2ccc(-c3nc(C(=O)NCCCN4CCOCC4)cs3)nc2-c2csc(n2)-c2csc(n2)C(C(O)c2ccccc2)NC(=O)CNC(=O)c2nc(sc2COC)[C@H](C(C)C)NC(=O)c2nc1sc2C (some centres undefined)
MIC [1]: 0.06 µg/mL (≈ 0.0479 µM) | MIC [4]: 0.06 µg/mL (≈ 0.0479 µM) | MIC [7]: 0.125 µg/mL (≈ 0.0999 µM) | MIC [10]: 0.06 µg/mL (≈ 0.0479 µM)

CNC(=O)C[C@@H]1NC(=O)c2csc(n2)-c2ccc(-c3nc(COC(=O)N(C)CCCC(=O)O)cs3)nc2-c2csc(n2)-c2csc(n2)C(C(O)c2ccccc2)NC(=O)CNC(=O)c2nc(sc2COC)[C@H](C(C)C)NC(=O)c2nc1sc2C (some centres undefined)
MIC [1]: 0.5 µg/mL (≈ 0.399 µM) | MIC [2]: 2 µg/mL (≈ 1.59 µM) | MIC [3]: > 16 µg/mL | MIC [4]: 0.5 µg/mL (≈ 0.399 µM) | MIC [5]: 0.5 µg/mL (≈ 0.399 µM) | MIC [6]: > 16 µg/mL | MIC [7]: 0.5 µg/mL (≈ 0.399 µM) | MIC [8]: > 16 µg/mL | MIC [9]: 8 µg/mL (≈ 6.38 µM) | MIC [10]: 0.25 µg/mL (≈ 0.199 µM)

CNC(=O)C[C@@H]1NC(=O)c2csc(n2)-c2ccc(-c3nc(C(=O)NCC(O)CC(=O)O)cs3)nc2-c2csc(n2)-c2csc(n2)C(C(O)c2ccccc2)NC(=O)CNC(=O)c2nc(sc2COC)[C@H](C(C)C)NC(=O)c2nc1sc2C (some centres undefined)
MIC [1]: 0.25 µg/mL (≈ 0.204 µM) | MIC [2]: 2 µg/mL (≈ 1.63 µM) | MIC [3]: > 16 µg/mL | MIC [4]: 0.25 µg/mL (≈ 0.204 µM) | MIC [5]: 2 µg/mL (≈ 1.63 µM) | MIC [6]: 1 µg/mL (≈ 0.815 µM) | MIC [7]: 1 µg/mL (≈ 0.815 µM) | MIC [8]: 2 µg/mL (≈ 1.63 µM) | MIC [9]: > 16 µg/mL | MIC [10]: 0.25 µg/mL (≈ 0.204 µM)

CNC(=O)C[C@@H]1NC(=O)c2csc(n2)-c2ccc(-c3nc(COC(=O)NCCCC(=O)O)cs3)nc2-c2csc(n2)-c2csc(n2)C(C(O)c2ccccc2)NC(=O)CNC(=O)c2nc(sc2COC)[C@H](C(C)C)NC(=O)c2nc1sc2C (some centres undefined)
MIC [1]: 0.125 µg/mL (≈ 0.101 µM) | MIC [2]: 4 µg/mL (≈ 3.22 µM) | MIC [3]: > 16 µg/mL | MIC [4]: 0.06 µg/mL (≈ 0.0484 µM) | MIC [5]: 0.25 µg/mL (≈ 0.202 µM) | MIC [6]: 8 µg/mL (≈ 6.45 µM) | MIC [7]: 0.25 µg/mL (≈ 0.202 µM) | MIC [8]: 2 µg/mL (≈ 1.61 µM) | MIC [9]: 16 µg/mL (≈ 12.9 µM) | MIC [10]: 0.125 µg/mL (≈ 0.101 µM)
